Laboratory results from ChEMBL document CHEMBL2434966, “Novel N-4-piperazinyl-ciprofloxacin-chalcone hybrids: synthesis, physicochemical properties, anticancer and topoisomerase I and II inhibitory activity” (Eur J Med Chem, 2013).
≈ marks a conversion by molar mass, not a printed value. Calls of active or inactive are those of the source. The rule behind the calls is not given here.

Experiments:
[1] = Octanol-phosphate buffer partition coefficient, log P of the compound after 5 hrs by shake-flask method; format: physicochemical
Outline: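 Shake-flask method: 100 µL of 0.2 mg/mL stock diluted into 1.9 mL phosphate buffer pH 7.4 plus 2 mL mutually saturated n-octanol, protected from light. Vortexed 3 min, shaken 5 h at 25 °C. Both phases assayed by UV at 272 nm; log P = log([octanol]/[aqueous]), run in triplicate.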

[2] = biological target: T1, DNA topoisomerase 1 (Homo sapiens) (UniProt P11387); experiment: Inhibition of human recombinant topoisomerase 1-mediated relaxation of supercoiled pBR322 DNA at 20 uM after 30 mins by agarose gel electrophoresis relative to control
T1 sequence (whole entry): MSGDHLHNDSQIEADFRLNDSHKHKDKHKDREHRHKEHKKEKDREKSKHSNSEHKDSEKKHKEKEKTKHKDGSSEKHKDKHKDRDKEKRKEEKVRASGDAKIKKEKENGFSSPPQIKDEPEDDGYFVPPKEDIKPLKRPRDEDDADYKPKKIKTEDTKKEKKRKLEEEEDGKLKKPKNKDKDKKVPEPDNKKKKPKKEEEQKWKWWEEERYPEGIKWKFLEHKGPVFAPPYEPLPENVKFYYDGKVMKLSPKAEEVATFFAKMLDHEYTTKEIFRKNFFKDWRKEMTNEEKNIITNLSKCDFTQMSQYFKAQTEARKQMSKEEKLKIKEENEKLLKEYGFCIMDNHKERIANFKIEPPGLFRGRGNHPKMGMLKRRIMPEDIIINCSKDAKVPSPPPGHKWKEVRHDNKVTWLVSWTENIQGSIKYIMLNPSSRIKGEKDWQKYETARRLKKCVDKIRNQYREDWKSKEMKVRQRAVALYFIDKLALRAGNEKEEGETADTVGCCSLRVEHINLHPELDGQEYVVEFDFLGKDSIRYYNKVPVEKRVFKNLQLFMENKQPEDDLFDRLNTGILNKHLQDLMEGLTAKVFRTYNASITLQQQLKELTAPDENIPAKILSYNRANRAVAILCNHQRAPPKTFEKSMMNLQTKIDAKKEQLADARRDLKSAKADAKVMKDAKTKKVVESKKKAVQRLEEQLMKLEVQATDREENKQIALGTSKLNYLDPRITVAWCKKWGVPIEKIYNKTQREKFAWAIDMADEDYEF
Outline: (§1)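 Recombinant human topo I (0.4 units) with 100 ng supercoiled pBR322, 37 °C for 30 min in Tris-HCl pH 7.9, 150 mM NaCl, 0.1% BSA, 1 mM spermidine, 5% glycerol. Compounds came from 20 mM DMSO stocks, with matched DMSO in the enzyme-only control. Stopped with sarcosyl; 1% agarose/TAE gel, ethidium stain, UV densitometry. Camptothecin was the positive control.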

[3] = Aqueous solubility of the compound at pH 6.9 by UV spectroscopic analysis; format: physicochemical; details: aqueous solution
Outline: (§2)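 Excess solid (10 mg) shaken in buffer at pH 6.9 or 7.8, 37 °C. The filtrate was diluted into the linear calibration range and dissolved drug measured by UV absorbance at λmax 272 nm. Values are the average of at least three agreeing independent measurements.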

[4] = biological target: DNA topoisomerase 2-alpha (Homo sapiens) (UniProt P11388); experiment: Inhibition of human topoisomerase 2alpha-mediated relaxation of supercoiled pBR322 DNA at 100 uM after 30 mins by agarose gel electrophoresis relative to control
Outline: (§3)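 Human topo IIα (1 unit) with 200 ng supercoiled pBR322 in Tris-HCl pH 7.9, 50 mM NaCl, 5 mM MgCl2, 1 mM EDTA, 1 mM ATP, BSA, 30 min at 30 °C. DMSO was matched in the enzyme-only control. Stopped with EDTA; 1% agarose/TAE gel, ethidium stain, supercoiled band quantified by UV imaging. Etoposide was the positive control.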

[5] = biological target: T1, DNA topoisomerase 1 (Homo sapiens); experiment: Inhibition of human recombinant topoisomerase 1-mediated relaxation of supercoiled pBR322 DNA at 100 uM after 30 mins by agarose gel electrophoresis relative to control; outline: as §1
[6] = biological target: DNA topoisomerase 2-alpha (Homo sapiens) (UniProt P11388); experiment: Inhibition of human topoisomerase 2alpha-mediated relaxation of supercoiled pBR322 DNA at 20 uM after 30 mins by agarose gel electrophoresis relative to control; outline: as §3
[7] = Aqueous solubility of the compound at pH 7.8 by UV spectroscopic analysis; format: physicochemical; details: aqueous solution; outline: as §2
HCT-116 = experiment: Growth inhibition of human HCT116 cells at 10^-5 M after 48 hrs by sulforhodamine B assay; format: functional, cell-based
Outline: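 NCI 60-cell-line primary screen. Single concentration of 10^-5 M, 48 h incubation. End point by sulforhodamine B protein staining read spectrophotometrically. Reported as percent growth of treated cells relative to untreated control cells.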

NCI-H522 = experiment: Growth inhibition of human NCI-H522 cells at 10^-5 M after 48 hrs by sulforhodamine B assay; format: functional, cell-based
Outline: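 NCI 60-cell-line primary one-dose screen. Cells were exposed to a single 10^-5 M concentration for 48 h. The end point was sulforhodamine B protein staining, read spectrophotometrically. Results are reported as percent growth of treated cells relative to untreated control cells.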

[8] = biological target: T1, DNA topoisomerase 1 (Homo sapiens); experiment: Inhibition of human topoisomerase 1-mediated unwinding of pHOT1 plasmid DNA up to 1000 uM after 30 mins by agarose gel electrophoresis
Outline: (§4)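 pHOT1 plasmid (100 ng) was first relaxed with excess human topo I (3 units) for 30 min at 37 °C in Tris-HCl pH 7.9. Variable compound amounts were then added for a further 30 min at 37 °C. Stopped with EDTA; 1% agarose/TAE gel at 15 V for 15 h, ethidium stain, supercoiled DNA quantified. m-AMSA was the positive control.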

[9] = biological target: T1, DNA topoisomerase 1 (Homo sapiens); experiment: Inhibition of human topoisomerase 1-mediated unwinding of pHOT1 plasmid DNA after 30 mins by agarose gel electrophoresis; outline: as §4

Sequence of DNA topoisomerase 2-alpha (Homo sapiens) (P11388 whole entry): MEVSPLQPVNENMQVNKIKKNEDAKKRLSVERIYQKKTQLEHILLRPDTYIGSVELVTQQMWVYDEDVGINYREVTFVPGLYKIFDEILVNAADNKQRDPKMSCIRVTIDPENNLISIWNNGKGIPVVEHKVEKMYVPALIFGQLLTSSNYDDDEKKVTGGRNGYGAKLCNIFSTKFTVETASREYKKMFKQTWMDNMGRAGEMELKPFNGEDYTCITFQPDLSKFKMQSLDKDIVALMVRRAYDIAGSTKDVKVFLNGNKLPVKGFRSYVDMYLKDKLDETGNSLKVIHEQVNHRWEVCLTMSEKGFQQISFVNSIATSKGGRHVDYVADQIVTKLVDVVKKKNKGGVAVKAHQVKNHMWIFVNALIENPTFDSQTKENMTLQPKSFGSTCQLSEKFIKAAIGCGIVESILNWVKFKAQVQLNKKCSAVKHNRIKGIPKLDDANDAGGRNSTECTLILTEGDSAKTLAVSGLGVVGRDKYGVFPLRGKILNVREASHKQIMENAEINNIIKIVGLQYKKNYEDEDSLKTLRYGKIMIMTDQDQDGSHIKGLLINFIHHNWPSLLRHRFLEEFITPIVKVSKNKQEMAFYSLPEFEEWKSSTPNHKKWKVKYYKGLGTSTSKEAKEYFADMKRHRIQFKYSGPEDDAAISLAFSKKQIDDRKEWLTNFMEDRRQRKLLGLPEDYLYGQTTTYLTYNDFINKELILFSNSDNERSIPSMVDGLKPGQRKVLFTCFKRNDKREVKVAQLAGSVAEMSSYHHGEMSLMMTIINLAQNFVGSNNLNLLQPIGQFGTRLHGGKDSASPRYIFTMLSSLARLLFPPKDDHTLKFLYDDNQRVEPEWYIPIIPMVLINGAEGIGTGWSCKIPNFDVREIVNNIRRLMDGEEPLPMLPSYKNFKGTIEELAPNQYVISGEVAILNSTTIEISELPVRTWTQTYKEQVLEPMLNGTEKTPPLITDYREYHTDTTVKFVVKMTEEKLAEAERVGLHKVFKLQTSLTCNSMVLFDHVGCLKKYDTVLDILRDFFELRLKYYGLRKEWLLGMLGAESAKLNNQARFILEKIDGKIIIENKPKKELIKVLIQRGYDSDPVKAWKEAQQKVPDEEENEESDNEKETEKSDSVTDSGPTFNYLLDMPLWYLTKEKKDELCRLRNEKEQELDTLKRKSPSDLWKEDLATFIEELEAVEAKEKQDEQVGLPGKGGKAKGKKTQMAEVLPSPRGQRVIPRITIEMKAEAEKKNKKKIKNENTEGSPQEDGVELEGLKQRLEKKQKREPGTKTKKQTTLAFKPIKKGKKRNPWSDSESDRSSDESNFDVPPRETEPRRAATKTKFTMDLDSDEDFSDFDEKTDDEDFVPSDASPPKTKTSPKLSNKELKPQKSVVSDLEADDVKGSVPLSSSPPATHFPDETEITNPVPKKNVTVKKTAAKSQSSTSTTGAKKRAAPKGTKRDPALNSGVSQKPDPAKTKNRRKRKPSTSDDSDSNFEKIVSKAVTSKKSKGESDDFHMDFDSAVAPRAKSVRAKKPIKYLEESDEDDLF

Structure (SMILES) | logP at 5 h [1] | inhibition [2] | solubility [3] | inhibition [4] | inhibition [5] | inhibition [6] | solubility [7] | inhibition [8] | inhibition [9] | growth inhibition (GI) (HCT-116) | growth inhibition (GI) (NCI-H522)
Cc1ccc(/C=C/C(=O)c2ccc(NC(=O)CN3CCN(c4cc5c(cc4F)c(=O)c(C(=O)O)cn5C4CC4)CC3)cc2)c(C)c1 | 1.47 | 11% | 2.12 µg/mL (≈ 3.4 µM) | 78.9% | 85.1% | 29.4% | 2.07 µg/mL (≈ 3.32 µM) | – | – | – | –
COc1cc(NS(C)(=O)=O)ccc1Nc1c2ccccc2nc2ccccc12 | – | – | – | – | – | – | – | – | Dose-dependent effect | – | –
O=C(CN1CCN(c2cc3c(cc2F)c(=O)c(C(=O)O)cn3C2CC2)CC1)Nc1ccc(C(=O)/C=C/c2ccc3c(c2)OCO3)cc1 | 0.562 | 25.9% | 2.66 µg/mL (≈ 4.17 µM) | 85.7% | 91.3% | 43.8% | 2.24 µg/mL (≈ 3.51 µM) | inactive | – | – | –
COc1ccc(/C=C/C(=O)c2ccc(NC(=O)CN3CCN(c4cc5c(cc4F)c(=O)c(C(=O)O)cn5C4CC4)CC3)cc2)cc1OC | 1.46 | 2.5% | 0.75 µg/mL (≈ 1.15 µM) | 9% | 73.2% | – | 0.68 µg/mL (≈ 1.04 µM) | – | – | – | –

The next lines start with results.

logP at 5 h [1] | inhibition [2] | solubility [3] | inhibition [4] | inhibition [5] | inhibition [6] | solubility [7] | inhibition [8] | inhibition [9] | Structure (SMILES) | growth inhibition (GI) (HCT-116) | growth inhibition (GI) (NCI-H522)
1.29 | 4.2% | 2.45 µg/mL (≈ 3.89 µM) | 66.7% | 70.8% | 21.3% | 2.12 µg/mL (≈ 3.37 µM) | – | – | O=C(CN1CCN(c2cc3c(cc2F)c(=O)c(C(=O)O)cn3C2CC2)CC1)Nc1ccc(C(=O)/C=C/c2ccccc2Cl)cc1 | – | –
0.684 | 25.3% | 2.98 µg/mL (≈ 4.77 µM) | 84.3% | 67.6% | 49.6% | 2.42 µg/mL (≈ 3.87 µM) | inactive | – | COc1ccc(/C=C/C(=O)c2ccc(NC(=O)CN3CCN(c4cc5c(cc4F)c(=O)c(C(=O)O)cn5C4CC4)CC3)cc2)cc1 | Active | Active
0.302 | 3.1% | 34.4 µg/mL (≈ 54.7 µM) | 52.9% | 68.8% | 24.6% | 29.7 µg/mL (≈ 47.3 µM) | – | – | O=C(CN1CCN(c2cc3c(cc2F)c(=O)c(C(=O)O)cn3C2CC2)CC1)Nc1ccc(C(=O)/C=C/c2cccc(Cl)c2)cc1 | – | –
0.47 | 0.4% | 2.77 µg/mL (≈ 4.4 µM) | 27.7% | 67.5% | – | 2.23 µg/mL (≈ 3.54 µM) | – | – | O=C(CN1CCN(c2cc3c(cc2F)c(=O)c(C(=O)O)cn3C2CC2)CC1)Nc1ccc(C(=O)/C=C/c2ccc(Cl)cc2)cc1 | Active | Active
-0.0812 | 11.1% | 30.7 µg/mL (≈ 47.9 µM) | 82.8% | 90.5% | 8.8% | 27.4 µg/mL (≈ 42.9 µM) | – | – | O=C(CN1CCN(c2cc3c(cc2F)c(=O)c(C(=O)O)cn3C2CC2)CC1)Nc1ccc(C(=O)/C=C/c2cccc([N+](=O)[O-])c2)cc1 | – | –
